Calls of active or inactive are those of the source.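 How the source made its calls, unless noted: active means mean duplicate potentiation above the buffer control mean plus 5 SD of buffer wells; inactive means the rest.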
These compounds were tested against Potassium voltage-gated channel subfamily KQT member 2 (Rattus norvegicus) (UniProt O88943) (assay: KCNQ2 thallium flux enhancement – KCNQ2-CHO-K1 cells, selectivity assay for KCNQ1 potentiator project (AID 493009;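 further: assay conditions were tuned for KCNQ1 rather than KCNQ2 modulators; signal is max minus min fluorescence divided by baseline after thallium stimulus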)). Conditions: FluxOR thallium flux fluorescence, at 10 µM; hits give high values, scaled: buffer 0, activator control 100.
Potassium voltage-gated channel subfamily KQT member 2 (Rattus norvegicus), sequence (O88943 whole entry, looked up): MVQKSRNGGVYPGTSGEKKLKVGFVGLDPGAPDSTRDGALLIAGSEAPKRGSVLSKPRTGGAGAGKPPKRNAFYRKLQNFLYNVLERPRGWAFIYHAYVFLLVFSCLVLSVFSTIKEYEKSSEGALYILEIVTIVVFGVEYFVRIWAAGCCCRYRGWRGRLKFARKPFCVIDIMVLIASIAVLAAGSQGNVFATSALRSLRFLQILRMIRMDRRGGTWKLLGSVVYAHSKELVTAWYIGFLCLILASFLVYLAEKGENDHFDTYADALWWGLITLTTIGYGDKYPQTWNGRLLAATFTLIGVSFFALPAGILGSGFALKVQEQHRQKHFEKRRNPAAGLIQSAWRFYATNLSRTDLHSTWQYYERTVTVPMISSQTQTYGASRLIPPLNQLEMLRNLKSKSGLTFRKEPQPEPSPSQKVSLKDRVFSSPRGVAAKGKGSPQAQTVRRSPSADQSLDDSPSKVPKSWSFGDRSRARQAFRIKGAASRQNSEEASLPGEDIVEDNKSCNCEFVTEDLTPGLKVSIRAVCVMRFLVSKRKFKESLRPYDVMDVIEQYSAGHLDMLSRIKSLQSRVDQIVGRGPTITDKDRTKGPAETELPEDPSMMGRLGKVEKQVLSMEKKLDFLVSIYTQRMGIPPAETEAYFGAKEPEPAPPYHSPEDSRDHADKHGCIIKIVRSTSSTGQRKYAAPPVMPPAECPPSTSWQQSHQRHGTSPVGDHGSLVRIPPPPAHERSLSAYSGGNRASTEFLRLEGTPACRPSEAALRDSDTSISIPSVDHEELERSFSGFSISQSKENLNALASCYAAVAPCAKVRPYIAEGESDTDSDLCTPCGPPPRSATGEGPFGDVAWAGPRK

Compound | outcome | potentiation
O=C(O)C1C2CCC(O2)C1C(=O)NCCC1=CCCCC1 (stereo not given) | inactive | 
COc1ccccc1C(=O)OCC(=O)Nc1ccc(Cl)cn1 | inactive | 
Cc1ccnc(NC(=S)NC(=O)c2cncc(Br)c2)c1 | inactive | 
COc1cccc(N=Nc2ccc(O)c3ncccc23)c1 |  | 170% (active)
COc1cc2c3nnc(-c4ccccc4)c-3cn(Cc3ccc(F)cc3)c2cc1OC | inactive | 
O=C(Nc1nccs1)c1ccc(-c2ccc(F)c(Cl)c2)o1 | inactive | 
S=c1nn[nH]n1C12CC3CC(CC(C3)C1)C2 |  | 210% (active)
NC(=O)NC(=O)C[n+]1cccc(/C=N/O)c1 | inactive | 
Cc1ccccc1NC1=NC(=S)N(c2ccccc2)C12CCCCC2 |  | 156% (active)
CC(C)C(=O)Nc1c(O)c2ccccc2[nH]c1=O | inactive | 
O=C(N/N=C1/C(=O)c2cccc3cccc1c23)c1ccc(Cl)cc1 | inactive | 
Cc1ccc(-n2c(=S)[nH]c3sc4c(c3c2=O)CCC4)cc1 |  | 176% (active)
Cc1ccc(NC(=O)C(=O)NNC(=O)c2ccccc2C)cc1Cl |  | 400% (active)
CN1CCN(S(=O)(=O)c2cccc(C(=O)Nc3cc(Cl)ccc3N3CCOCC3)c2)CC1 | inactive | 
COCCN(Cc1cc2cc3c(cc2nc1Cl)OCO3)C(=O)c1ccc(C)cc1 | inactive | 
c1ccc2[nH]c(-c3ccc4c(c3)OCO4)nc2c1 | inactive | 
CC(C)(C)c1ccc2c(c1)OC(C(=O)N/N=C\c1ccccn1)CO2 (stereo not given) | inactive | 
COc1ccccc1C(=O)Nc1ccnn1C1CCN(CCCC2CCCC2)CC1 | inactive | 
S=c1[nH]nc(-c2cccs2)n1/N=C/c1c(Cl)cccc1Cl |  | 196% (active)
CCNC(=S)/N=C(\N)Nc1nc(C)c2cc(C)ccc2n1 | inactive | 

Compound | outcome | potentiation
CC1Cc2ccccc2N1C(=S)NC(=O)c1ccc(Cl)cc1Cl (stereo not given) |  | 248% (active)
CCc1cccc(C)c1NC(=O)c1ccc2nc(N3CCOCC3)sc2c1 | inactive | 
CC(=O)Nc1nc2c(F)cccc2s1 | inactive | 
COc1ccc(-c2csc(N(CCCN(C)C)C(=O)c3ccccc3Cl)n2)cc1 | inactive | 
COc1ccc2nc(/N=C/c3c(C)[nH]n(-c4ccc(C)cc4C)c3=O)sc2c1 |  | 306% (active)
O=C(CC1C(=O)NCCN1Cc1cccc(F)c1)NCCCN1CCCC1=O (stereo not given) | inactive | 
CC(C)(C)CC(C)(C)NCC(O)COCCOc1ccc(Br)cc1 (stereo not given) | inactive | 
COc1cccc(-c2nnc(Nc3nc4c(F)cccc4s3)o2)c1 |  | 280% (active)
Clc1ccc(C(c2ccccc2)N2CCNCC2)cc1 (stereo not given) | inactive | 
CC(C)CN=Cc1c(O)c([N+](=O)[O-])cc2oc3c(c12)CCCC3 | inactive | 
CCC(Cc1ccccc1)n1c(=S)[nH]c2ccccc2c1=O (stereo not given) | inactive | 
Cn1c(=S)[nH]c2scc(-c3cccs3)c2c1=O |  | 500% (active)
Cc1cccn2c(=O)nc(SCC(=O)N3N=C(c4cccs4)CC3c3ccc(F)cc3)nc12 (stereo not given) | inactive | 
COC(=O)c1cc2c(ccc3ccccc32)oc1=O | inactive | 
C=CCn1c(O)c(N=NC(=S)Nc2ccc(OC)c(Cl)c2)c2ccccc21 |  | 215% (active)
O=C(Oc1c(-c2ccco2)oc2ccccc2c1=O)c1cccnc1 |  | 187% (active)
CCOC(=O)/C(C)=N/NC(=O)c1ccc([N+](=O)[O-])cc1 |  | 349% (active)
Fc1ccc2nc(Nc3nc4c(F)cccc4s3)sc2c1 |  | 180% (active)
O=C(COc1ccccc1[N+](=O)[O-])Nc1cccnc1 |  | 172% (active)
CN(C)c1oc(-c2ccc(OCc3ccc(Cl)cc3)cc2)nc1C#N | inactive | 

The compounds below were run against Potassium voltage-gated channel subfamily KQT member 1 (Homo sapiens) (UniProt P51787) (assay: KCNQ1 activators by electrophysiology – IonWorks patch clamp, KCNQ1-CHO cells, orthogonal assay for KCNQ1 potentiator project, confirmation (AID 493184;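 active means current rise at least 3 SD above the untreated control mean in each of two repeat wells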)). Conditions: automated patch clamp current, at 10 µM; hits give high values.
Potassium voltage-gated channel subfamily KQT member 1 (Homo sapiens), sequence (P51787 whole entry, looked up): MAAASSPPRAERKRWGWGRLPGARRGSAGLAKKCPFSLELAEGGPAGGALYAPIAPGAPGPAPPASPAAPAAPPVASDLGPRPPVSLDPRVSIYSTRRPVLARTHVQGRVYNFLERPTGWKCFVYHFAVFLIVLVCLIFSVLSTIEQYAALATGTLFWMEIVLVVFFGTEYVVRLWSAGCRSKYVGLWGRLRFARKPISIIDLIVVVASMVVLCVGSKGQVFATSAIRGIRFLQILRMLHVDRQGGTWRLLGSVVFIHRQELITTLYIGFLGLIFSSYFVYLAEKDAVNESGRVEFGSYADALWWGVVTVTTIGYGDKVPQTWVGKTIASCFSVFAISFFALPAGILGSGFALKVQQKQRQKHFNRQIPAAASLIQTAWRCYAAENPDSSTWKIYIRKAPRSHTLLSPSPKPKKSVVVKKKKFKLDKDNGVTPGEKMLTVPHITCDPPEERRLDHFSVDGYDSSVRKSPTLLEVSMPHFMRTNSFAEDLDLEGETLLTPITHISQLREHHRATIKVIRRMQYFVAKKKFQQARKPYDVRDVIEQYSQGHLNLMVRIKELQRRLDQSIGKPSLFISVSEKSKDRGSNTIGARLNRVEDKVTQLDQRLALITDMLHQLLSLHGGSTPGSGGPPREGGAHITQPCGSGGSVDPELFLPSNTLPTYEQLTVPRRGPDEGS
Method in brief: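 Probe or stimulus: depolarizing pulse to +40 mV from -90 mV; Material: CHO cells carrying KCNQ1; Compound: one dose, 10 µM final; Signal: automated voltage clamp, amphotericin B perforated patch; Read-out basis: percent current increase versus pre-compound level; Buffer or medium: pH 7.4 external bath; Replication: duplicates.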

Compound | outcome
O=C(O)C1C2CCC(O2)C1C(=O)NCCC1=CCCCC1 (stereo not given) | inactive
COc1ccccc1C(=O)OCC(=O)Nc1ccc(Cl)cn1 | inactive
Cc1ccnc(NC(=S)NC(=O)c2cncc(Br)c2)c1 | inactive
COc1cccc(N=Nc2ccc(O)c3ncccc23)c1 | inactive
COc1cc2c3nnc(-c4ccccc4)c-3cn(Cc3ccc(F)cc3)c2cc1OC | inactive
O=C(Nc1nccs1)c1ccc(-c2ccc(F)c(Cl)c2)o1 | inactive
S=c1nn[nH]n1C12CC3CC(CC(C3)C1)C2 | inactive
NC(=O)NC(=O)C[n+]1cccc(/C=N/O)c1 | inactive
Cc1ccccc1NC1=NC(=S)N(c2ccccc2)C12CCCCC2 | inactive
CC(C)C(=O)Nc1c(O)c2ccccc2[nH]c1=O | inactive
O=C(N/N=C1/C(=O)c2cccc3cccc1c23)c1ccc(Cl)cc1 | inactive
Cc1ccc(-n2c(=S)[nH]c3sc4c(c3c2=O)CCC4)cc1 | inactive
Cc1ccc(NC(=O)C(=O)NNC(=O)c2ccccc2C)cc1Cl | inactive
CN1CCN(S(=O)(=O)c2cccc(C(=O)Nc3cc(Cl)ccc3N3CCOCC3)c2)CC1 | inactive
COCCN(Cc1cc2cc3c(cc2nc1Cl)OCO3)C(=O)c1ccc(C)cc1 | inactive
c1ccc2[nH]c(-c3ccc4c(c3)OCO4)nc2c1 | inactive
CC(C)(C)c1ccc2c(c1)OC(C(=O)N/N=C\c1ccccn1)CO2 (stereo not given) | inactive
COc1ccccc1C(=O)Nc1ccnn1C1CCN(CCCC2CCCC2)CC1 | inactive
S=c1[nH]nc(-c2cccs2)n1/N=C/c1c(Cl)cccc1Cl | inactive
CCNC(=S)/N=C(\N)Nc1nc(C)c2cc(C)ccc2n1 | inactive

Compound | outcome
CC1Cc2ccccc2N1C(=S)NC(=O)c1ccc(Cl)cc1Cl (stereo not given) | inactive
CCc1cccc(C)c1NC(=O)c1ccc2nc(N3CCOCC3)sc2c1 | inactive
CC(=O)Nc1nc2c(F)cccc2s1 | inactive
COc1ccc(-c2csc(N(CCCN(C)C)C(=O)c3ccccc3Cl)n2)cc1 | inactive
COc1ccc2nc(/N=C/c3c(C)[nH]n(-c4ccc(C)cc4C)c3=O)sc2c1 | inactive
O=C(CC1C(=O)NCCN1Cc1cccc(F)c1)NCCCN1CCCC1=O (stereo not given) | inactive
CC(C)(C)CC(C)(C)NCC(O)COCCOc1ccc(Br)cc1 (stereo not given) | inactive
COc1cccc(-c2nnc(Nc3nc4c(F)cccc4s3)o2)c1 | inactive
Clc1ccc(C(c2ccccc2)N2CCNCC2)cc1 (stereo not given) | inactive
CC(C)CN=Cc1c(O)c([N+](=O)[O-])cc2oc3c(c12)CCCC3 | inactive
CCC(Cc1ccccc1)n1c(=S)[nH]c2ccccc2c1=O (stereo not given) | inactive
Cn1c(=S)[nH]c2scc(-c3cccs3)c2c1=O | inactive
Cc1cccn2c(=O)nc(SCC(=O)N3N=C(c4cccs4)CC3c3ccc(F)cc3)nc12 (stereo not given) | inactive
COC(=O)c1cc2c(ccc3ccccc32)oc1=O | inactive
C=CCn1c(O)c(N=NC(=S)Nc2ccc(OC)c(Cl)c2)c2ccccc21 | inactive
O=C(Oc1c(-c2ccco2)oc2ccccc2c1=O)c1cccnc1 | inactive
CCOC(=O)/C(C)=N/NC(=O)c1ccc([N+](=O)[O-])cc1 | inactive
Fc1ccc2nc(Nc3nc4c(F)cccc4s3)sc2c1 | inactive
O=C(COc1ccccc1[N+](=O)[O-])Nc1cccnc1 | inactive
CN(C)c1oc(-c2ccc(OCc3ccc(Cl)cc3)cc2)nc1C#N | inactive

— PubChem BioAssay
